Assay results as given in ChEMBL document CHEMBL4130515, “Identification of Privileged Antichlamydial Natural Products by a Ligand-Based Strategy” (J Nat Prod, 2017).
In brackets after ≈: the same amount, converted by molar mass. Where a name gives a salt, the structure may show the parent alone.

Assays:
[1] = Cytotoxicity against human HL cells assessed as cell viability at 50 uM after 72 hrs by resazurin dye based fluorescence assay relative to control; details: HL cells, read-out: Activity
In short: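 HL cells grown overnight to confluence, then exposed to compound at 50 μM for 72 h at 37 °C, four parallel replicates. Read-out after 2 h with 20 μM resazurin in PBS, fluorescence at 570/590 nm (ex/em). Viability % is relative to cells in 0.25% DMSO medium. Usnic acid 50 μM as positive control.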

[2] = system: Chlamydia pneumoniae; test: Antichlamydial activity against Chlamydia pneumoniae K7 infected in HL cells assessed as chlamydial inhibition at 50 uM after 70 hrs by fluorescent microscopic analysis; format: functional
In short: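 Confluent HL cells infected with C. pneumoniae K7 at MOI 0.3 in medium with 1 μg/mL cycloheximide, centrifuged 500 rpm 1 h, then held at 37 °C for 1 h. At 2 h, compound added at 50 μM or DMSO vehicle. After 70 h at 37 °C, inclusions stained and counted in four fields per coverslip under a fluorescence microscope (20×). Inhibition % is relative to mean vehicle counts.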

[3] = system: Chlamydia pneumoniae; test: Antichlamydial activity against Chlamydia pneumoniae K7 infected in HL cells after 70 hrs by fluorescent microscopic analysis; format: functional, organism-based
In short: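 HL cells grown to confluence, infected with C. pneumoniae K7 at MOI 0.3 in medium with 1 μg/mL cycloheximide, centrifuged 500 rpm 1 h, then 37 °C 1 h. At 2 h, inoculum replaced by cycloheximide medium with compound at 12 concentrations from 1 nM to 100 μM. Incubated 70 h at 37 °C, stained, and inclusions counted by fluorescence microscopy. Three runs; IC50 from variable-slope sigmoidal fit. Azithromycin 20 nM as positive control.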

CC(=O)N[C@H]1CN2CC[C@H](O)[C@@H]2[C@@H](O)[C@@H]1O
viability at 72 h, 50 µM [1]: 86.6% | inhibition at 50 µM [2]: 59.8% | IC50 ([3]; K7, HL, 70 h): 67.2 µM

CCOC(=O)Oc1c(OC)cc(C(=O)O[C@H]2C[C@H]3CN4CCc5c([nH]c6cc(OC)ccc56)[C@@H]4C[C@H]3[C@@H](C(=O)OC)[C@@H]2OC)cc1OC
viability at 72 h, 50 µM [1]: 67.6%

C[C@@H]1C[C@H]2CC[C@H](O2)[C@H](C)C(=O)O[C@@H](C)C[C@@H]2CC[C@@H](O2)[C@@H](C)C(=O)O[C@H](C)C[C@H]2CC[C@H](O2)[C@H](C)C(=O)O[C@@H](C)C[C@@H]2CC[C@@H](O2)[C@@H](C)C(=O)O1
viability at 72 h, 50 µM [1]: 23.7%

COc1c(O)c2c(=O)cc(OC)c3c4c(OC)cc(=O)c5c(O)c(OC)c6c(c(c1CC(C)(O)C6C(C)=O)c23)c54 (centres undefined)
viability at 72 h, 50 µM [1]: -0.3%

O=c1cc(-c2ccccc2)oc2cc(O)ccc12 [7-HYDROXYFLAVONE]
viability at 72 h, 50 µM [1]: 71.1%

O=C1c2c(O)cc(O)cc2O[C@H](c2ccc(O)c(O)c2)[C@H]1O [(+)-TAXIFOLIN]
viability at 72 h, 50 µM [1]: 95.2% | inhibition at 50 µM [2]: 13.4%

C=C1CC[C@H]2O[C@]2(C)CC[C@@H]2[C@@H]1CC2(C)C [(-)-CARYOPHYLLENE OXIDE]
viability at 72 h, 50 µM [1]: 107% | inhibition at 50 µM [2]: 35.7%

Oc1cc(O)c2c(c1)O[C@H](c1ccc(O)c(O)c1)[C@H](O)C2 [(-)-EPICATECHIN]
viability at 72 h, 50 µM [1]: 93.4% | inhibition at 50 µM [2]: 41.7%

C[C@@]1(CO)[C@H](O)CC[C@@]2(C)[C@H]1CC[C@H]1C[C@@H]3C[C@@]12CC[C@]3(O)CO [APHIDICOLIN]
viability at 72 h, 50 µM [1]: 92.3% | inhibition at 50 µM [2]: -3.8%

O=c1cc(-c2ccc(O)cc2)oc2cc(O[C@@H]3O[C@H](CO)[C@@H](O)[C@H](O)[C@H]3O)cc(O)c12 [APIGETRIN]
viability at 72 h, 50 µM [1]: 48.1%

c1cc2c(cc1[C@H]1OC[C@H]3[C@@H]1CO[C@H]3c1ccc3c(c1)OCO3)OCO2 [ASARININ]
viability at 72 h, 50 µM [1]: 57.1%

CC(=O)O[C@H]1C(=O)[C@@]2(C)[C@H]([C@H](OC(=O)c3ccccc3)[C@]3(O)C[C@H](O)C(C)=C1C3(C)C)[C@]1(OC(C)=O)CO[C@@H]1C[C@@H]2O [BACCATIN III]
viability at 72 h, 50 µM [1]: 34.6%

O=C(/C=C/c1ccc(O)c(O)c1)OCCc1ccccc1 [CAFFEIC ACID PHENETHYL ESTER]
viability at 72 h, 50 µM [1]: 46%

C/C=C(/C)C(=O)O[C@H]1CC[C@@]2(C)[C@@H]3CC[C@H]4[C@]5(O)C[C@H](O)[C@@]6(O)[C@@H](CN7C[C@@H](C)CC[C@H]7[C@@]6(C)O)[C@]5(O)C[C@@]42O[C@]13O [CEVADINE]
viability at 72 h, 50 µM [1]: 98.6% | inhibition at 50 µM [2]: 39%

CO[C@H]1[C@@H](O)[C@@H](C)O[C@H](O[C@H]2[C@H](Oc3cccc4c(O)c5c(=O)oc6ccc(C)c7c(=O)oc(c34)c5c67)O[C@H](C)[C@H](O)[C@@H]2O)[C@@H]1O [CHARTREUSIN]
viability at 72 h, 50 µM [1]: 4%

CC(=O)O[C@H]1[C@H]2O[C@]23[C@@H]2CC[C@@H]4C[C@@H](O)CC[C@]4(C)[C@H]2CC[C@]3(C)[C@H]1c1ccc(=O)oc1 [CINOBUFAGIN]
viability at 72 h, 50 µM [1]: 0.2%

COc1ccc(C(=O)OC2C[C@H]3CC[C@H](C2)N3C)cc1OC (some centres undefined) [CONVOLVAMINE HYDROCHLORIDE]
viability at 72 h, 50 µM [1]: 78.8% | inhibition at 50 µM [2]: 21.1%

O=c1oc2cc(O)ccc2c2oc3cc(O)ccc3c12 [COUMESTROL]
viability at 72 h, 50 µM [1]: 96.3% | inhibition at 50 µM [2]: 0%

C[C@@H]1C[C@@H]([C@H](O)CC2CC(=O)NC(=O)C2)C(=O)[C@@H](C)C1 [CYCLOHEXIMIDE]
viability at 72 h, 50 µM [1]: 66.4%

COc1cc2c(cc1OC)[C@@H]1C(=O)c3ccc4c(c3O[C@@H]1CO2)C=CC(C)(C)O4 [DEGUELIN]
viability at 72 h, 50 µM [1]: 21.6%

CC1=CC(=O)C2=C(C)CC[C@@H]3[C@H](OC(=O)[C@H]3C)[C@@H]12 [DESACETOXYMATRICARIN]
viability at 72 h, 50 µM [1]: 93.9% | inhibition at 50 µM [2]: 30.1%

COc1cc(/C=C/c2ccccc2)oc(=O)c1 [DESMETHOXYYANGONIN]
viability at 72 h, 50 µM [1]: 89.8% | inhibition at 50 µM [2]: 35.7%

C[C@H]1O[C@@H](O[C@H]2[C@@H](O)C[C@H](O[C@H]3[C@@H](O)C[C@H](O[C@H]4CC[C@@]5(C)[C@H](CC[C@@H]6[C@@H]5CC[C@]5(C)[C@@H](C7=CC(=O)OC7)CC[C@]65O)C4)O[C@@H]3C)O[C@@H]2C)C[C@H](O)[C@@H]1O [DIGITOXIN]
viability at 72 h, 50 µM [1]: 0.1%

CC(C)[C@@]1(NC(=O)[C@@H]2C[C@@H]3c4cccc5[nH]cc(c45)C[C@H]3N(C)C2)O[C@@]2(O)[C@@H]3CCCN3C(=O)[C@H](Cc3ccccc3)N2C1=O [DIHYDROERGOCRISTINE MESYLATE]
viability at 72 h, 50 µM [1]: 2.7%

CC(C)=CCC[C@](C)(O)[C@H]1CC[C@]2(C)[C@@H]1CC[C@@H]1[C@@]3(C)CCC(=O)C(C)(C)[C@@H]3CC[C@]12C [DIPTEROCARPOL]
viability at 72 h, 50 µM [1]: 32.1%

C[C@@H]1O[C@@H](OC[C@H]2O[C@@H](Oc3cc(O)c4c(c3)O[C@H](c3ccc(O)c(O)c3)CC4=O)[C@H](O)[C@@H](O)[C@@H]2O)[C@H](O)[C@H](O)[C@H]1O [ERIOCITRIN]
viability at 72 h, 50 µM [1]: 75.2% | inhibition at 50 µM [2]: 8.6%

O=C1C[C@@H](c2ccc(O)c(O)c2)Oc2c1ccc(O[C@@H]1O[C@H](CO)[C@@H](O)[C@H](O)[C@H]1O)c2O [FLAVANOMAREIN]
viability at 72 h, 50 µM [1]: 82.6% | inhibition at 50 µM [2]: 22.1%

Cc1cc2c(C(C)C)c(O)c(O)c(C=O)c2c(O)c1-c1c(C)cc2c(C(C)C)c(O)c(O)c(C=O)c2c1O [GOSSYPOL]
viability at 72 h, 50 µM [1]: 0.1%

Cn1c(-c2ccc3c(c2)OCO3)cc(=O)c2ccccc21 [GRAVEOLINE]
viability at 72 h, 50 µM [1]: 100% | inhibition at 50 µM [2]: 5.3%

COc1ccc2c(c1)[nH]c1c(C)nccc12 [HARMINE HYDROCHLORIDE]
viability at 72 h, 50 µM [1]: 87.3% | inhibition at 50 µM [2]: 26%

COc1ccc([C@@H]2CC(=O)c3c(O)cc(O[C@@H]4O[C@H](CO[C@@H]5O[C@@H](C)[C@H](O)[C@@H](O)[C@H]5O)[C@@H](O)[C@H](O)[C@H]4O)cc3O2)cc1O [HESPERIDIN]
viability at 72 h, 50 µM [1]: 101% | inhibition at 50 µM [2]: 26.8%

C=CCc1ccc(O)c(-c2ccc(O)c(CC=C)c2)c1 [HONOKIOL]
viability at 72 h, 50 µM [1]: 8.8%

O=C1Nc2ccccc2/C1=C1/Nc2ccccc2C1=O [INDIRUBIN]
viability at 72 h, 50 µM [1]: 92.5% | inhibition at 50 µM [2]: 2%

O=c1c(O[C@@H]2O[C@H](CO)[C@@H](O)[C@H](O)[C@H]2O)c(-c2ccc(O)c(O)c2)oc2cc(O)cc(O)c12 [ISOQUERCETIN]
viability at 72 h, 50 µM [1]: 95.8% | inhibition at 50 µM [2]: 38%

CN1CCc2cc(O)c(O)cc2C1Cc1ccc(O)c(O)c1 (centres undefined) [LAUDANOSOLINE HYDROBROMIDE]
viability at 72 h, 50 µM [1]: 72.8%

OC[C@@H]1CCCN2CCCC[C@H]12 [LUPININE]
viability at 72 h, 50 µM [1]: 98.7% | inhibition at 50 µM [2]: 28.2%

CCn1cc(C(=O)O)c(=O)c2ccc(C)nc21 [NALIDIXIC ACID]
viability at 72 h, 50 µM [1]: 15.8%

C[C@@H]1C/C=C/C=C/C=C/C=C/[C@H](O[C@@H]2O[C@H](C)[C@@H](O)[C@H](N)[C@@H]2O)C[C@@H]2O[C@](O)(C[C@@H](O)C[C@H]3O[C@@H]3/C=C/C(=O)O1)C[C@H](O)[C@H]2C(=O)O [NATAMYCIN]
viability at 72 h, 50 µM [1]: 67.1%

CC1COc2c(N3CCN(C)CC3)c(F)cc3c(=O)c(C(=O)O)cn1c23 (centres undefined) [OFLOXACIN]
MIC90 ([3]; K7, 70 h): 1.38 µM (≈ 0.499 µg/mL)

CC1(C)CC[C@]2(C(=O)O)CC[C@]3(C)C(=CC[C@@H]4[C@@]5(C)CC[C@H](O)C(C)(C)[C@@H]5CC[C@]43C)[C@@H]2C1 [OLEANOLIC_ACID]
viability at 72 h, 50 µM [1]: 36.3%

C=C1C(=O)[C@]23[C@H](O)[C@H]1CC[C@H]2[C@@]12CO[C@]3(O)[C@@H](O)[C@@H]1C(C)(C)CC[C@@H]2O [ORIDONIN]
viability at 72 h, 50 µM [1]: 0%

C[C@]1(C(=O)O)CCC[C@]2(C)c3cc(O)ccc3CC[C@@H]12 [PODOCARIC ACID]
viability at 72 h, 50 µM [1]: 27.9%

CCCCC[C@H](O)/C=C/C1=C(CCCCCCC(=O)O)C(=O)CC1 [PROSTAGLANDIN B1]
viability at 72 h, 50 µM [1]: 109% | inhibition at 50 µM [2]: 39.8%

C[C@@H]1C[C@H]2O[C@@H]2/C=C\C=C\C(=O)Cc2c(Cl)c(O)cc(O)c2C(=O)O1 [RADICICOL]
viability at 72 h, 50 µM [1]: 0.6%

CN1CCc2cc3c(c4c2[C@H]1Cc1ccccc1-4)OCO3 [REMERINE HYDROCHLORIDE]
viability at 72 h, 50 µM [1]: 45.2%

c1ccc2c3c([nH]c2c1)CNCC3 [TRYPTOLINE]
viability at 72 h, 50 µM [1]: 84.8% | inhibition at 50 µM [2]: 4.9%

O[C@H]1CCN2Cc3ccccc3N=C12 [VASICINE]
viability at 72 h, 50 µM [1]: 102% | inhibition at 50 µM [2]: -1.4%
